# FID counter: counter-screen for HCV NS3 helicase inhibitors: DNA intercalator displacement; DNA fluorescent intercalator displacement, fluorescence; inhibition, % at 7.9 µM; actives 0.17% (n = 290,000); in the data active = inhibition above about 37%;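 note: 0% = vehicle and 100% = reference compound; higher means more ethidium bromide displaced from hairpin DNA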
# T cruzi repl: T. cruzi replication inhibition; T. cruzi beta-gal in NIH3T3, luminescence, 90 h; inhibition, % (concentration not given with the values); actives 1.4% (n = 300,000);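 active = mean inhibition across valid replicates above about 55%, limit read from the data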;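 note: signal also drops with host cell toxicity which is not excluded here; 0% = plate median of DMSO wells and 100% = zero luminescence signal; higher percent means less beta-gal luminescence so fewer parasites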
#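 Read-out: Parasite load inhibition, % | Test system: Mouse NIH/3T3 fibroblasts infected with β-gal-expressing T. cruzi Tulahuen C4 | Amount: 5,000 cells/well | Medium: DMEM, 2% fetal bovine serum | Signal: GalScreen β-gal luminescence, detergent lysis, 60 min | Timing: 3 h attach, ≥90 h co-culture | Also added: Tulahuen C4 trypomastigotes, 5000/well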
# MEKK3 PB1 HTS: raises or lowers MEK5 binding to the human MEKK3 PB1 domain | actives 1.4% (n = 290,000) | bead-based flow cytometry, Alexa488-MEK5 binding to MEKK3; actives lie on both sides; 0 = blocked by unlabeled MEK5, 100 = vehicle | binding response (% of control), % at 10 µM | Q99759 | AID 1529;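 active = binding response more than 3 SD above or below the average of its plate-row segment, actives on both sides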;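 note: Alexa488 bead fluorescence after subtracting the streptavidin-only scavenger bead signal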
# Target sequence (Q99759 whole entry, looked up, the tested form may be a part): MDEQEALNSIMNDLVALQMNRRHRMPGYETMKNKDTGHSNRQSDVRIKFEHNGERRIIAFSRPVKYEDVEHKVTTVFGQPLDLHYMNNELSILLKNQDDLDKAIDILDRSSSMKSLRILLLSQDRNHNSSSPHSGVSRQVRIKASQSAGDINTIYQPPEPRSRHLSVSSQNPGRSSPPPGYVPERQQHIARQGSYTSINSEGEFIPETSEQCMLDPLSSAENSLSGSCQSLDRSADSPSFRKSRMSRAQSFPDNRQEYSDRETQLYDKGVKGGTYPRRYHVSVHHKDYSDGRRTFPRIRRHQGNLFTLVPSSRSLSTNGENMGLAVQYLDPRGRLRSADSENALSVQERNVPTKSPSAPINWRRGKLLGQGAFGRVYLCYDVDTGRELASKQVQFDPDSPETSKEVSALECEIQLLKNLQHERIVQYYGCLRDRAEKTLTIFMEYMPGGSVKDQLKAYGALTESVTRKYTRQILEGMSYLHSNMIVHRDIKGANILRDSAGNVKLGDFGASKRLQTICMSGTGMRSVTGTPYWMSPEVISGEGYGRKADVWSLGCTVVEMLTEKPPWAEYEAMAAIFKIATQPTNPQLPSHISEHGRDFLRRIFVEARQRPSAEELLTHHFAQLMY
# HCV NS3 hel inh: blocks Hepatitis C virus NS3 helicase unwinding. NS3 helicase DNA unwinding, Cy5 molecular beacon fluorescence. inhibition, % at 10.9 µM. actives 0.56% (n = 290,000). AID 1800;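 active = inhibition above the mean of all tested compounds plus 3 SD, set per campaign, cut at about 35% in these data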;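 note: 0% = DMSO wells and 100% = thioflavine S control wells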
#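 Material: hepatitis C virus NS3 helicase domain fragment enzyme; measured by: Cy5 fluorescence, 0 and 60 min reads; control set: DMSO and thioflavine S; incubation: 60 min unwinding reaction at 25 °C after ATP addition; read-out basis: % inhibition from 60/0 min fluorescence ratio, DMSO 0%, thioflavine S 100%; repeats: singlicate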
# MEKK2mut PB1 HTS: signal of MEK5 binding to mutant human MEKK2 PB1 domain; actives 0.35% (n = 290,000); bead flow cytometry, Alexa488-MEK5 binding to MEKK2 mutant; percent response, % at 10 µM; in the data active = percent response above about 24%, passing the limit was not always enough
# MEKK2wt PB1 HTS: raises or lowers MEK5 binding to wildtype human MEKK2 PB1 domain; Q9Y2U5; bead flow cytometry, Alexa488-MEK5 binding to MEKK2 WT; actives lie on both sides; binding response (% of control), % at 10 µM; actives 1.1% (n = 290,000); AID 1531; in the data active = binding response below about 67% or above about 130%
# Starred values were filed as active, the others as inactive; . = no result given; [ ] = another dose, or the depositor's remark. Rows were chosen to be rich in hits. Some 4.1% of all compounds tested hit in one or more screens of this group.
SMILES,FID counter,T cruzi repl,MEKK3 PB1 HTS,HCV NS3 hel inh,MEKK2mut PB1 HTS,MEKK2wt PB1 HTS
C/C(=N\NC(=O)c1ccc(Cl)cc1)c1ccc(N2CCOCC2)cc1,1,-17,91,-6,-2,93
COc1ccc(-n2cc(C(=O)O)c(=O)cc2C)cc1,11,-9,97,0,-11,86
COc1cccc(CNc2ccccc2O)c1OCc1ccccc1F,-4,-9,100,18,-2,100
CN(/N=C/c1cc(Cl)ccc1O)C1=NS(=O)(=O)c2ccccc21,-10,-7,107,4,2,104
COc1ccccc1N(CC(=O)NCCSc1ccccc1)S(C)(=O)=O,-18,-6,95,3,-1,93
Cc1cc([N+](=O)[O-])ccc1NC(=O)Nc1ccc(F)cc1F,2,55*,105,-6,3,107
O=c1cc(N2CCCCC2)c(-c2ccccc2)nn1Cc1ccc(F)cc1,-16,55*,111,0,-1,104
COc1ccc(NC(=O)Cn2c(=O)n(CC3CCCO3)c(=O)c3ccccc32)c(OC)c1 (configuration not stated),-12,-2,100,-3,-2,92
Cc1cc(OCCn2ccnc2)cc(C)c1Cl,2,51,98,-15,5,107
CN(Cc1ccccc1)CC(O)COc1ccc(CNCCc2ccncc2)cc1 (configuration not stated),22,66*,100,17,-3,115
O=C(CNC(=O)/C=C/c1ccco1)N=Nc1c(O)[nH]c2ccccc12,-25,-10,102,19,6,104
O=C(Nc1ccccc1C(=O)O)c1ccc(NC(=O)C2CC2)cc1,-26,-2,96,2,-1,1.0*[inhibitor]
O=C(N/C(=C/c1ccc(Cl)cc1)c1nc2ccccc2[nH]1)c1ccco1,0,-15,.,8,.,.
Cc1c(C(=O)N2CCN(Cc3ccc4c(c3)OCO4)CC2)sc2ncnc(N3CCN(c4ccccc4)CC3)c12,-32,33,91,-58,-13,91
O=C1C(Cc2ccccc2)Nc2ncnc(N3CCCCC3)c2N1Cc1ccc(Cl)cc1 (configuration not stated),.,33,.,.,.,.
O=[N+]([O-])c1cc(-c2n[nH]c(-c3ccccc3)n2)cc([N+](=O)[O-])c1,2,72*,92,2,-9,90
CC(C)(C)c1ccc(C(=O)NCC(=O)N/N=C/c2cccnc2)cc1,-20,12,101,4,2,100
CCOc1ccc(C2/C(=C(\O)c3cccc(OC)c3)C(=O)C(=O)N2c2ccccn2)cc1OC (configuration not stated),-42,8,94,4,-5,95
CC(=O)C1=NN(c2ccc(Cl)cc2)C(c2ccc3c(c2)OCO3)N(C(C)=O)N1C (configuration not stated),-30,23,93,-22,-9,92
COc1ccc2c(C(=O)CN3CCN(c4ccccc4)CC3)c[nH]c2c1,2,-3,107,0,67*,33*
CCCCOC(=O)C1[C@H]2C(=O)N(Cc3cccs3)C[C@]23C=C[C@H]1O3 (some centres not stated),-13,-6,102,6,2,98
CCc1cccc2c(C(=O)CN3C(=O)NC(C)(c4cccc5ccccc45)C3=O)c[nH]c12 (configuration not stated),0,66*,101,-29,6,112
CN(C)CCN1C(=O)C(=O)/C(=C(/O)c2ccc(S(=O)(=O)N3CCOCC3)cc2)C1c1ccc(F)cc1 (configuration not stated),-9,2,101,9,5,104
CC(C)CCNC(=O)CCn1c(=S)oc2ccccc21,-3,0,99,3,-3,96
COc1ccc(OC)c2sc(N(CCCN(C)C)C(=O)CCS(=O)(=O)c3ccccc3)nc12,.,59*,.,.,.,.
SMILES,FID counter,T cruzi repl,MEKK3 PB1 HTS,HCV NS3 hel inh,MEKK2mut PB1 HTS,MEKK2wt PB1 HTS
Cc1ccc(N=Nc2ccc(O)c3ncccc23)cc1C,-9,66*,99,5,-11,86
Cc1nn(C(C)C(=O)NCCc2ccco2)c(=O)c2nn(-c3ccccc3)c(C)c12 (configuration not stated),-27,34,101,4,2,103
CCOC(=O)c1ccc(NC(=O)Cn2ncc(Cl)c(Cl)c2=O)cc1,-8,56*,109,20,0,107
CN(Cc1cccnc1)C(=O)Cc1ccc(NS(=O)(=O)c2cccc(C(F)(F)F)c2)cc1,-37,32,101,4,-2,101
CCOC(=O)N/N=C\c1ccc([N+](=O)[O-])o1,4,75*,99,6,1,98
O=[N+]([O-])c1nn(-c2ccc3c(c2)OCCO3)n(O)c1=NC1CCCC1,2,90*,98,-5,3,99
O=C(N/C(=C\c1cccc([N+](=O)[O-])c1)C(=O)N1CCOCC1)c1cccc(Br)c1,-19,-2,107,2,10,110
COc1cc(-c2nc3ccccc3s2)ccc1O,-4,-16,94,-9,-6,92
CCOCCn1c(N2CCCC2)nc2c1c(=O)n(C)c(=O)n2C,-2,10,99,-2,5,105
O=S1(=O)C=C(Sc2nnc(-c3ccccc3)o2)c2ccccc21,-4,63*,.,-6,.,.
CNC(=O)CSc1nnc(-c2cc(C)cc(C)c2)o1,-2,-5,102,0,5,102
COc1ccc(NC(C)=[N+](C)CCNS(=O)(=O)c2ccc(Cl)cc2)cc1Cl,6,58*,89,-15,1,97
c1ccc(-c2c[n+]3c(n2-c2ccccc2)SCC3)cc1,5,55*,98,4,5,70
O=C(Nc1ccc(N2CCN(C(=O)c3ccccc3F)CC2)cc1)c1ncn[nH]1,-20,-71,103,3,-4,97
CCCCNC(=O)c1cc2c(=O)n3cccc(C)c3nc2n(Cc2ccccc2)c1=N,-5,60*,97,2,-1,96
COC(=O)C1=CN(Cc2ccc(OC)c(OC)c2)C=C(C(=O)OC)C1c1cccc(O)c1,-36,58*,105,7,0,101
O=C(N=C1c2ccccc2CN1c1ccccc1)c1cccc([N+](=O)[O-])c1,0,-13,95,-10,4,5.0*
O=S(=O)(c1ccc(Cl)cc1)N1CCN(Cc2c[nH]c3ccccc23)CC1,3,-6,108,-15,3,115
CCOC(=O)c1sc(Nc2ccc(Br)cc2)nc1C,-7,15,107,-11,5,-4.0*

# Bioassay records deposited in PubChem by several laboratories.
